Experimental findings from paper PMC3448169 (mBio, 2012) are described below.

“Also recorded” adds a separate entry of the source. Ends that are not written are not given here. * marks the point of attachment. Biotin = O=C1N[C@H]2[C@H](CS[C@H]2CCCCC(=O)*)N1; Ahx = NCCCCCC(=O)O

The chains are these.
T1: rabbit muscle aldolase (Oryctolagus cuniculus, UniProt P00883)
T1 sequence (P00883 1-364): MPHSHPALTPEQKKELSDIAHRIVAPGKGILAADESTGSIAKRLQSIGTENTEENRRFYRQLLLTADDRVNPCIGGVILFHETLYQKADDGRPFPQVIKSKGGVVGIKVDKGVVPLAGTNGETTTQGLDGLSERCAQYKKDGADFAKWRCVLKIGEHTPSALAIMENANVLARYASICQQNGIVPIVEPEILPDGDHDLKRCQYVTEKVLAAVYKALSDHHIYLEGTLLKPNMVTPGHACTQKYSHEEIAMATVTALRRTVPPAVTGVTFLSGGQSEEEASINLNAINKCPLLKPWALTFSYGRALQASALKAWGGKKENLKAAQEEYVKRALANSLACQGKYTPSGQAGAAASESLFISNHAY

B1: RH1 C-terminal cytoplasmic tail peptide (peptide)
peptide: {Biotin-Ahx}-KQEDKEQEKQQQNDFVCDNNKMDDKSTQKYGRNQEEVMEISFDNDYI
B2: TRAP (thrombospondin-related anonymous protein) C-terminal cytoplasmic tail peptide (peptide)
peptide: {Biotin-Ahx}-ETLGEEDKDLDEPEQFRLPEENEWN
B3: rabbit muscle aldolase (enzyme, UniProt P00883 1-364, looked up)
chain: T1 sequence (P00883 1-364)
B4: RH4 C-terminal cytoplasmic tail peptide (peptide)
peptide: {Biotin-Ahx}-EDEVEDEVEDEDENENEVENENEDFNDI
B5: RH2b C-terminal cytoplasmic tail peptide (peptide)
peptide: {Biotin-Ahx}-NDHLSNYADKEEIIEIVFDENEEKYF

One assay has as its system yeast GAPDH. In words: GAPDH pulldown assay with biotinylated peptides on streptavidin-agarose beads. The conditions noted are these: pulldown competition, 10 mM NADH. Type of assay: binding. The essentials: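 Test peptides carried an N-terminal biotin–Ahx linker, were dissolved in 20 mM Tris-HCl pH 8.0 at 0.5 mg/ml, and were bound to streptavidin-agarose for 1 h at RT, then washed. After four washes, bound protein was boiled in reducing LDS buffer and run on 4–12% bis-Tris gels.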

For assay [1], the target named is T1, rabbit muscle aldolase. Nature of the assay: SPR analysis of aldolase binding to immobilized peptides. The conditions noted are these: SPR sensorgrams, aldolase 50 to 800 nM. The essentials: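 CM5 chips at 25°C carried amine-coupled NeutrAvidin with captured biotinylated peptides (0.5 µg/ml). Rabbit muscle aldolase was injected in 10 mM HEPES pH 7.5/100 mM KCl/0.5 mM EDTA/1 mM MgCl₂/0.2% Tween 20, with F1-6P added in some runs. Flow was 20 µl/min, with 4 min association and 10 min dissociation, and glycine pH 2.5 regeneration. NeutrAvidin-only reference cells were subtracted. ka and kd came from global fits to a 1:1 Langmuir or a two-state model.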

In another assay the test system is GAPDH. In words: SPR analysis of GAPDH binding to immobilized peptides. Further details: species or system yeast. The conditions noted are these: curves did not fit the 1:1 or the two-state model, no KD determined.
For assay [2], the target named is BAEBL (EBA140) C-terminal cytoplasmic tail peptide (Plasmodium falciparum). Nature of the assay: SPR.
Assay [3] addresses B3. Nature of the assay: SPR.
Assay [4] addresses B4. In words: SPR.
Assay [5] addresses B1. Nature of the assay: SPR.

As to YMFDQQINVVNSDLYSEGIYDDTTTF [JESEBL], the “GAPDH binding on adding the cofactor NADH” value in the assay with yeast GAPDH was “blocked”. The “binding to aldolase by SPR (qualitative)” value at rabbit muscle aldolase [1] is “not to bind; also recorded: no binding was seen”. Also, the “GAPDH binding by SPR (qualitative)” value in the assay with GAPDH is reported as “demonstrated binding”.

In assay [2], “yeast GAPDH (glyceraldehyde-3-phosphate dehydrogenase) (from UniProt P00359 1-332) (enzyme)” displayed a dissociation constant (Kd) of 0.461 µM; a ka1 (two-state model, step 1) of 10200 M^-1 S^-1; a kd1 (two-state model, step 1) of 0.016 s⁻¹; a kd2 (two-state model, step 2) of 0.003 s⁻¹.

As to B1, in the assay with rabbit muscle aldolase [3], binding was put at a Kd of 0.061 µM.

In the assay with rabbit muscle aldolase [3], B2 returned a dissociation constant Kd of 0.106 µM.

For B3, in assay [4], the “ka1 (two-state model, step 1)” value came to 16000 M^-1 S^-1; the “ka2 (two-state model, step 2)” value turned out to be 0.012 s⁻¹; the “kd1 (two-state model, step 1)” value was 0.034 s⁻¹; the “kd2 (two-state model, step 2)” value amounted to 0.000269 s⁻¹. In addition, in assay [5], the “ka1 (two-state model, step 1)” value is 45400 M^-1 S^-1; the “ka2 (two-state model, step 2)” value was 0.018 s⁻¹; the “kd1 (two-state model, step 1)” value turned out to be 0.082 s⁻¹; the “kd2 (two-state model, step 2)” value stood at 0.000647 s⁻¹.

B4 returned a Kd with rabbit muscle aldolase [3] of 0.047 µM.

In the assay with rabbit muscle aldolase [3], B5 came in with a Kd of 0.214 µM, a dissociation rate constant (koff) of 0.000183 s⁻¹ and a kon of 856 M⁻¹ s⁻¹.
